We go through 14 compounds from ChEMBL document CHEMBL1158847, “Litebamine N-homologues: preparation and anti-acetylcholinesterase activity” (J Nat Prod, 1998).

One experiment has as its target Acetylcholinesterase (Electrophorus electricus, UniProt O42275). As to the kind of experiment: Inhibition of electric eel AChE by colorimetric method. The method in brief:
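Ellman colorimetric assay. Enzyme 0.125 U preincubated 2 min at 37 °C with test samples and DTNB 0.3 mM in 0.1 M phosphate buffer, pH 8.0. Reaction started with 0.5 mM […]. Absorbance followed at 412 nm over time. IC50 taken from dose-response curves of at least four concentrations spanning 0-90% inhibition.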

Experiment [1] can be described thus: Antiplatelet activity against rabbit platelets assessed as inhibition of arachidonic acid-induced thromboxane B2 formation at 15 uM. It counts as functional. The note with it: Oryctolagus cuniculus, Platelet.

Chain of Acetylcholinesterase (O42275 whole entry): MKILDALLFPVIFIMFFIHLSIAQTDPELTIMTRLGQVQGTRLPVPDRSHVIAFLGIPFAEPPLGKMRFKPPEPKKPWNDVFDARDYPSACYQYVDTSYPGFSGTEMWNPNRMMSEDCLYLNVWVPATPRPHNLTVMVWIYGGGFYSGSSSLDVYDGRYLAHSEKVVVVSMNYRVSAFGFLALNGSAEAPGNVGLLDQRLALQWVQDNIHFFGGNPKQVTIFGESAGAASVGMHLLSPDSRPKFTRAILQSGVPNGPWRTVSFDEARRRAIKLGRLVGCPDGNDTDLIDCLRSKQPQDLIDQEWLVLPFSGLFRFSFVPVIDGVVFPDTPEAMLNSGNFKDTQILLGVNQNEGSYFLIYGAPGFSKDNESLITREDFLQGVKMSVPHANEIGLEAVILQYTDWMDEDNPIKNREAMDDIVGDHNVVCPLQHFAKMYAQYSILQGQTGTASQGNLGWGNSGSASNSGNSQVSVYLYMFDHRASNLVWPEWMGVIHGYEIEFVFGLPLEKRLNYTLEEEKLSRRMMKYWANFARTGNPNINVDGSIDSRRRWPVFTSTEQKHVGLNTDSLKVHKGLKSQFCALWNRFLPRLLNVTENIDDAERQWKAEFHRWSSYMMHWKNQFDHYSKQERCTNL

Turning to `CCCN1CCc2c(c(O)c(OC)c3c2ccc2cc(O)c(OC)cc23)C1`, at Acetylcholinesterase, half-maximal inhibition (IC50) was put at 7.21 µM.

`CCC[N+]1(C)CCc2c(c(O)c(OC)c3c2ccc2cc(O)c(OC)cc23)C1` (stereo not given) displayed an IC50 against Acetylcholinesterase of 2.79 µM.

The compound `CCCNCCc1cc(O)c(OC)c2c1ccc1cc(O)c(OC)cc12` displayed an IC50 on Acetylcholinesterase of 107 µM.

Consider `CCCCNCCc1cc(O)c(OC)c2c1ccc1cc(O)c(OC)cc12`, for which, on Acetylcholinesterase, half-maximal inhibition (IC50) was put at 111 µM.

Compound `COc1cc2c(ccc3c(CCNCC(C)C)cc(O)c(OC)c32)cc1O` had an IC50 at Acetylcholinesterase of 62 µM.

As to `COc1cc2c(ccc3c(CCNC(C)C)cc(O)c(OC)c32)cc1O`, the half-maximal inhibitory concentration (IC50) against Acetylcholinesterase is 72 µM.

`COc1cc2c(ccc3c4c(c(O)c(OC)c32)CN(Cc2ccccc2)CC4)cc1O` showed an IC50 on Acetylcholinesterase of 10.7 µM.

`CCCCN1CCc2c(c(O)c(OC)c3c2ccc2cc(O)c(OC)cc23)C1` registered an IC50 against Acetylcholinesterase of 7.79 µM.

At Acetylcholinesterase, `C=CCN1CCc2c(c(O)c(OC)c3c2ccc2cc(O)c(OC)cc23)C1` came in with an IC50 of 15.8 µM.

As to `CCNCCc1cc(O)c(OC)c2c1ccc1cc(O)c(OC)cc12`, inhibition on Acetylcholinesterase was half-maximal at 27.2 µM (IC50).

Take `COc1cc2c(ccc3c4c(c(O)c(OC)c32)CN(C(C)C)CC4)cc1O`: 6.8 µM corresponded to half-maximal inhibition at Acetylcholinesterase (IC50).

Consider `COc1cc2c(ccc3c4c(c(O)c(OC)c32)CN(CC(C)C)CC4)cc1O`, for which, on Acetylcholinesterase, the IC50 was 6.51 µM.

The compound `CCN1CCc2c(c(O)c(OC)c3c2ccc2cc(O)c(OC)cc23)C1` displayed an IC50 on Acetylcholinesterase of 14.5 µM.

`COc1cc2c(ccc3c4c(c(O)c(OC)c32)CN(C)CC4)cc1O` [LITEBAMINE]: it took 22 µM to reach half-maximal inhibition against Acetylcholinesterase (IC50). Moreover, in experiment [1], the inhibition at 15 µM is 77%.

Broadly, the IC50 is the concentration needed to halve the response being measured. Higher therefore signals a need for much substance. By inhibition is commonly meant the share of the control response that was lost under treatment.
